The species entered for series [1] is Homo sapiens. As to the kind of experiment: Binding affinity to human TBA G-quadruplex DNA assessed as change in melting temperature at 10 uM by FRET assay. The method, boiled down:
(§1)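 FRET melting: target oligos labelled 5′-DABCYL / 3′-fluorescein, 0.25 μM, with ligand in 50 mM potassium buffer (10 mM LiOH, 50 mM KCl, pH 7.4). Samples denatured at 95 °C for 5 min, cooled slowly overnight, then ramped to 90 °C and back to 30 °C at 0.2 °C/min. Excitation 488 nm, emission 520 nm. Tm taken from first derivative; at least three repeats, errors ±0.2 °C.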

For series [2], the species on record is Homo sapiens. The series is described as follows: Binding affinity to human kit2 G-quadruplex DNA assessed as change in melting temperature at 10 uM by FRET assay. The method, boiled down: as §1
The species entered for series [3] is Homo sapiens. The series is described as follows: Binding affinity to human c-myc G-quadruplex DNA assessed as change in melting temperature at 10 uM by FRET assay. An outline of the steps:
as §1

The species entered for series [4] is Homo sapiens. As to the kind of experiment: Binding affinity to human kit1 G-quadruplex DNA assessed as change in melting temperature at 10 uM by FRET assay. The method, boiled down:
as §1

For series [5], the species on record is Homo sapiens. The series is described as follows: Binding affinity to human Tel24 G-quadruplex DNA at 2:1 ligand/DNA ratio by NMR analysis.
The test system of series [6] is HT-29. The series is described as follows: Cytotoxicity against human HT-29 cells assessed as inhibition of cell survival after 4 days by clonogenic assay. The class given is functional, cell-based. The method, boiled down:
(§2)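 Cells seeded at 5 × 10^2 per 60 mm dish and treated 24 h later across a dose series for 4 days, then colony formation scored. Surviving fraction = treated/control absolute survival. IC50 from dose–response. Mean ± SD of three independent experiments.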

The species entered for series [7] is Homo sapiens. The series is described as follows: Displacement of thiazole orange from human Tel24 G-quadruplex DNA up to 28 uM by fluorescent intercalator displacement assay. An outline of the steps:
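Tel24 unlabelled (0.6 μM) preloaded with thiazole orange (1.2 μM) in 10 mM Tris, 50 mM KCl, pH 7.4. Ligand added in increasing amounts and fluorescence emission followed. Displacement % = 100 − (F/F0 × 100), with F0 the signal before ligand, plotted against concentration. At least three repeats, each in triplicate.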

Series [8] is filed under the species Homo sapiens. As to the kind of experiment: Binding affinity to human Tel24 G-quadruplex DNA assessed as change in DNA topology by CD spectroscopic analysis. The method, boiled down:
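CD spectra recorded at 25 °C, 220–320 nm, on annealed Tel24 (40 μM) with or without an excess of ligand. Buffer 10 mM Tris-HCl, 50 mM KCl, pH 7.4; 1 mm path length. Average of three scans, buffer baseline subtracted. Time constant 4 s, bandwidth 2 nm, scan rate 20 nm min−1.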

For series [9], the system named is HT-29. The series is described as follows: Induction of apoptosis in human HT-29 cells assessed as late apoptotic cells at 2 uM measured on day 5 by Annexin V/propidium iodide staining-based flow cytometric analysis (reference value: 10%). The class given is functional. For orientation: Flow cytometry measures light scatter and fluorescence of single cells or particles in a stream.

For series [10], the system named is HT-29. The series is described as follows: Cell cycle arrest in human HT-29 cells assessed as accumulation at subG1 phase at 2 uM by […]propidium iodide staining-based flow cytometric analysis. In kind it is functional. To be noted: TDE = time-dependent effect. The method, boiled down: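 HT29 cells cultured with or without 2 μM and sampled on days 4, 5 and 6. Cells fixed in 70% ethanol, stained 30 min at room temperature in the dark with PI (50 μg/mL) plus RNase A, and analysed by flow cytometry (20000 events). Sub-G1 fraction taken as the apoptotic measure.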

The species entered for series [11] is Homo sapiens. The series is described as follows: Binding affinity to human Tel24 G-quadruplex DNA assessed as change in melting temperature at 10 uM by FRET assay. The method, boiled down:
as §1

Series [12] relates to BJ. The series is described as follows: Induction of telomere dysfunction induced foci in human BJ cells expressing SV40 early protein HELT assessed as increase in gamma H2AX/TRF1 co-localization at 1 uM by deconvolution microscopy relative to control. In kind it is functional. The method, boiled down:
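BJ-HELT fibroblasts given 1 μM, then double immunofluorescence for γH2AX and TRF1 with DAPI, imaged by deconvolution microscopy. In a single plane, 30 γH2AX-positive cells scored; cells with at least four γH2AX/TRF1 colocalizations counted as TIF-positive. Mean TIFs per nucleus also scored. Mean ± SD, three experiments.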

For series [13], the species on record is Homo sapiens. As to the kind of experiment: Binding affinity to human Tel24 G-quadruplex DNA assessed as change in melting temperature up to 20 uM by FRET assay. An outline of the steps: as §1
The subject of series [14] is BJ. The series is described as follows: Cytotoxicity against human BJ cells expressing human TERT assessed as cell viability up to 3 uM after 4 days by MTT assay. The class given is cell-based. Conditions: 96 h. An outline of the steps: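 BJ-hTERT cells seeded at 3 × 10^3 per well and treated 24 h later with 0, 1, 2 or 3 μM for 4 days. MTT (5 mg/mL stock in PBS) added, followed by 4 h at 37 °C. Formazan dissolved in isopropanol and OD read at 540 nm. Mean ± SD of three experiments.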
Background: Tetrazolium assays rely on reduction of a dye to a coloured formazan, in cell work by metabolically active cells.

The test system of series [15] is HT-29. The series is described as follows: Induction of apoptosis in human HT-29 cells assessed as early apoptotic cells at 2 uM measured on day 5 by Annexin V/propidium iodide staining-based flow cytometric analysis (reference value: 4%). In kind it is functional.
In series [16] the test system is BJ. As to the kind of experiment: Induction of DNA damage response in human BJ cells expressing human TERT assessed as phosphorylation of gamma H2AX at 1 uM after 24 hrs by DAPI staining-based immunofluorescence analysis. The class given is cell-based. The method, boiled down: (§3)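 BJ-HELT and BJ-hTERT fibroblasts grown in D-MEM with 10% FCS and 2 mM glutamine, exposed to 1 μM for 24 h. Cells fixed in 2% formaldehyde, permeabilized with 0.25% Triton X-100, stained with anti-γH2AX plus FITC secondary, and counterstained with DAPI. 200 cells scored on triplicate slides. Mean ± SD of at least three experiments.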

Series [17] relates to BJ. As to the kind of experiment: Induction of DNA damage response in human BJ cells expressing SV40 early region protein HELT assessed as phosphorylation of gamma H2AX at 1 uM after 24 hrs by DAPI staining-based immunofluorescence analysis relative to control. In kind it is functional. The method, boiled down: as §3
The next series concerns HeLa. As to the kind of experiment: Cytotoxicity against human HeLa cells assessed as inhibition of cell survival after 4 days by clonogenic assay. In kind it is functional, cell-based. The method, boiled down:
as §2

The next series has as its system U2OS. The series is described as follows: Cytotoxicity against human U2OS cells assessed as inhibition of cell survival after 4 days by clonogenic assay. The class given is functional, cell-based. The method, boiled down: as §2

Activity calls are given as the source filed them. The calls are words filed in the database; no cut-off is given here. A value given as a limit tells only on which side of the number the result lay.

`Cc1cc(NC(=O)c2cc(-c3ccccc3O)no2)nn1CC(=O)N1CCOCC1`: the outcome in the series filed under Homo sapiens [1], in the series filed under Homo sapiens [2], in the series filed under Homo sapiens [3] and in the series listed under Homo sapiens [4] was inactive.
As a reminder, the IC50 is the concentration that gives 50% inhibition. As usually defined, the ΔTm is the change in melting temperature against a reference sample. Turning to `Cn1c(=O)c2cc(C(=O)NCCN3CCC(Cc4ccccc4)CC3)sc2c2ccccc21`, the outcome in the series listed under Homo sapiens [5], in the series filed under Homo sapiens [7], in the series listed under Homo sapiens [8] and in the series listed under Homo sapiens [11] was Active. Further, the Activity result in the series on HT-29 [6] is “Dose-dependent effect”; with HT-29 [9], 30%; with HT-29 [10], “tde”; in the series with BJ [12] it was “<=50%”; in the series with BJ [14], “Non-toxic”; with HT-29 [15], 37%. The Activity entry with BJ [16] is “Non-toxic”; in the series on BJ [17], 60%; in the series with HeLa, “Dose-dependent effect”; with U2OS it was “Dose-dependent effect”. The IC50 is 1 µM in the series on HT-29 [6] (HT-29, 96 h); 1 µM with HeLa (96 h); 1 µM in the series on U2OS (96 h). The ΔTm in the series listed under Homo sapiens [13] was 11 °C.
`Clc1ccc2[nH]c(-c3ccc(OCCCN4CCN(c5ccccc5)CC4)cc3)nc2c1`: the result in the series listed under Homo sapiens [7], in the series filed under Homo sapiens [1], in the series listed under Homo sapiens [13], in the series filed under Homo sapiens [2], in the series filed under Homo sapiens [3] and in the series filed under Homo sapiens [4] was inactive. Besides, the Activity entry in the series with BJ [16] was “Non-toxic”. In the series with BJ [17], the result was Active.
In the case of `COc1ccc(NC(=O)c2ccc(CN3CCC(Cc4ccccc4)CC3)cc2)cc1OC`, the result in the series listed under Homo sapiens [7], in the series filed under Homo sapiens [1], in the series listed under Homo sapiens [13], in the series listed under Homo sapiens [2], in the series listed under Homo sapiens [3] and in the series filed under Homo sapiens [4] was inactive. Also, the Activity entry in the series with BJ [16] is “Non-toxic”. Besides, the outcome in the series on BJ [17] was Active.

Source of the values: ChEMBL document CHEMBL3108685, “Exploring the chemical space of G-quadruplex binders: discovery of a novel chemotype targeting the human telomeric sequence” (J Med Chem, 2013).
